These results are taken from ChEMBL document CHEMBL4261491, “Synthesis and synergistic antifungal effects of monoketone derivatives of curcumin against fluconazole-resistant Candida spp” (Medchemcomm, 2017).

Data set [1] concerns Pichia kudriavzevii. The experiment in a line: Antifungal activity against fluconazole-resistant Candida krusei clinical isolate 2159 by broth microdilution method. The format is functional. Put shortly:
(§1)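 Broth microdilution per CLSI/NCCLS M27-A2 against FLC-resistant clinical isolates. MIC80 read for each compound alone and with fluconazole at 8.0 μg ml–1. C. albicans ATCC 90028 served as quality control. Curcumin was the positive control.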

The test system of data set [2] is Candida albicans. The data set can be described thus: Antifungal activity against fluconazole-resistant Candida albicans clinical isolate 103 by broth microdilution method. It is filed as functional. Put shortly:
as §1

Data set [3] relates to Candida tropicalis. The data set can be described thus: Antifungal activity against fluconazole-resistant Candida tropicalis clinical isolate 087 by broth microdilution method. It is filed as functional. In short, it runs like this: as §1
In data set [4] the test system is Candida albicans. The data set can be described thus: Antifungal activity against fluconazole-resistant Candida albicans clinical isolate 103 in presence of 8 ug/ml fluconazole by broth microdilution method. Particulars: for MIC80: Candida albicans, isolate 103. The format is functional. Put shortly: as §1
Data set [5] concerns Candida tropicalis. The data set can be described thus: Antifungal activity against fluconazole-resistant Candida tropicalis clinical isolate 087 in presence of 8 ug/ml fluconazole by broth microdilution method. The format is functional. The following applies: for MIC80: Candida tropicalis, isolate 087. In short, it runs like this:
as §1

Data set [6] concerns Pichia kudriavzevii. The data set can be described thus: Antifungal activity against fluconazole-resistant Candida krusei clinical isolate 2159 in presence of 8 ug/ml fluconazole by broth microdilution method. The format is functional. Particulars: for MIC80: Pichia kudriavzevii, isolate 2159. In short, it runs like this: as §1
Data set [7] concerns Candida tropicalis. The experiment in a line: Antifungal activity against fluconazole-resistant Candida tropicalis clinical isolate 087 at 64 ug/ml after 16 hrs by turbidity method. The format is functional, organism-based. Put shortly:
(§2)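 C. tropicalis 087 at 10^4 CFU ml–1 in RPMI 1640 in glass tubes. Compound (0–128 μg ml–1) and fluconazole (0–2 μg ml–1) were added alone or in combination. Tubes were shaken at 200 rpm at 30 °C for 16 h, and turbidity was inspected visually and photographed.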

In data set [8] the test system is Candida tropicalis. The experiment in a line: Synergistic antifungal activity against fluconazole-resistant Candida tropicalis clinical isolate 087 at 4 ug/ml after 16 hrs in presence of fluconazole by turbidity method. It is filed as functional, organism-based. Put shortly:
as §2

Data set [9] deals with Candida tropicalis. The experiment in a line: Antifungal activity against fluconazole-resistant Candida tropicalis clinical isolate 087 assessed as fungal growth inhibition at 64 ug/ml after 48 hrs. The format is functional, organism-based. In short, it runs like this:
(§3)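 C. tropicalis 087 was grown in RPMI 1640 at 30 °C for 48 h with fluconazole (0.25, 0.5, 1 μg ml–1) or compound (64, 128 μg ml–1), alone or combined. OD630 was read every 8 h to build growth curves. Three independent experiments, means ± SD.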

Data set [10] relates to Candida tropicalis. The data set can be described thus: Fungicidal activity against fluconazole-resistant Candida tropicalis clinical isolate 087 at 128 ug/ml after 48 hrs. The format is functional, organism-based. Put shortly: as §3
The test system of data set [11] is Candida tropicalis. The data set can be described thus: Antifungal activity against fluconazole-resistant Candida tropicalis clinical isolate 087 assessed as apoptosis at 128 ug/ml after 48 hrs. The format is functional, organism-based.
In data set [12] the test system is Candida tropicalis. The experiment in a line: Synergistic fungicidal activity against fluconazole-resistant Candida tropicalis clinical isolate 087 at 64 to 128 ug/ml after 48 hrs in presence of 1 ug/ml fluconazole. The format is functional, organism-based. Put shortly:
as §3

In data set [13] the test system is Candida tropicalis. The data set can be described thus: Antifungal activity against fluconazole-resistant Candida tropicalis clinical isolate 087 assessed as fungus with permeabilized membrane at 32 ug/ml after 12 hrs by propidium iodide staining-based flow cytometry (reference value: 7.22%). The format is functional.
In data set [14] the test system is Candida tropicalis. The data set can be described thus: Synergistic antifungal activity against fluconazole-resistant Candida tropicalis clinical isolate 087 assessed as fungus with permeabilized membrane at 32 ug/ml after 12 hrs in presence of 2 ug/ml fluconazole by propidium iodide staining-based flow cytometry (reference value: 7.22%). It is filed as functional.

Data set [15] in a line: Cytotoxicity against HUVEC assessed as cell viability at 32 ug/ml after 24 hrs by MTT assay relative to control. The format is cell-based. The following applies: human, HUVEC cells; read-out: Activity. In short, it runs like this: (§4)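 HUVECs grown in DMEM with 10% FCS and 100 μg ml–1 streptomycin, 5% CO2, 37 °C. Cells exposed to compounds at 16 and 32 μg ml–1 for 24 h, then incubated with MTT solution (5 mg ml–1) for 3 h. Optical density read at 570 nm. Viability expressed as percentage relative to drug-free control.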

Data set [16] in a line: Cytotoxicity against HUVEC assessed as cell viability at 16 ug/ml after 24 hrs by MTT assay relative to control. It is filed as cell-based. Particulars: human, HUVEC cells; read-out: Activity. In short, it runs like this:
as §4

Data set [17] has as its system Candida tropicalis. The data set can be described thus: Antifungal activity against fluconazole-resistant Candida tropicalis clinical isolate 087 at 1 ug/ml after 16 hrs by turbidity method. The format is functional, organism-based. In short, it runs like this: as §2
The subject of data set [18] is Candida tropicalis. The experiment in a line: Antifungal activity against fluconazole-resistant Candida tropicalis clinical isolate 087 assessed as fungal growth inhibition at 0.5 ug/ml after 48 hrs. The format is functional, organism-based. In short, it runs like this:
as §3

Data set [19] relates to Candida tropicalis. The data set can be described thus: Antifungal activity against fluconazole-resistant Candida tropicalis clinical isolate 087 assessed as fungus with permeabilized membrane at 2 ug/ml after 12 hrs by propidium iodide staining-based flow cytometry (reference value: 7.22%). The format is functional.

Values after ≈ are worked out from the molar mass of the structure shown. Active and inactive are the calls of the source. No cut-off for these calls is given here. Where only a bound is given, the exact number is not on record here.

With `O=C(/C=C/c1ccc(O)c(O)c1)/C=C/c1ccc(O)c(O)c1`, the MIC80 in the data set on Pichia kudriavzevii [1] is 64 µg/mL (≈ 215 µM); in the data set with Candida albicans [2], 64 µg/mL (≈ 215 µM); against Candida tropicalis [3], 64 µg/mL (≈ 215 µM); in the data set with Candida albicans [4] it was 4 µg/mL; with Candida tropicalis [5] it was 4 µg/mL; with Pichia kudriavzevii [6], 8 µg/mL. The “fractional inhibitory concentration index (FICI)” value with Candida albicans [4] worked out at 0.125; in the data set on Candida tropicalis [5] it was 0.125; in the data set on Pichia kudriavzevii [6], 0.188. In addition, the result in the data set with Candida tropicalis [7], in the data set with Candida tropicalis [8], in the data set with Candida tropicalis [10], with Candida tropicalis [11] and with Candida tropicalis [12] was Active. Also, in the data set on Candida tropicalis [9], the “growth inhibition (GI)” value was “Active”. Besides, the Activity was 20.92% in the data set with Candida tropicalis [13] and 72.79% in the data set on Candida tropicalis [14]. Further, the viability at 24 h, 32 ug/ml in data set [15] stood at 75%. For the same molecule, the viability at 24 h, 16 ug/ml in data set [16] is 91%.

For the molecule `OC(Cn1cncn1)(Cn1cncn1)c1ccc(F)cc1F` [FLUCONAZOLE], the MIC80 against Pichia kudriavzevii [1], in the data set on Candida albicans [2] and in the data set on Candida tropicalis [3] was 128 µg/mL (≈ 418 µM) in each case. In addition, the outcome with Candida tropicalis [17] was inactive. Besides, the “growth inhibition (GI)” value in the data set with Candida tropicalis [18] is “Active”. For the same molecule, the Activity in the data set on Candida tropicalis [19] was determined as 37.27%.

For the molecule `O=C1/C(=C/c2ccc(CO)o2)CC/C1=C\c1ccc(CO)o1`, the MIC80 with Pichia kudriavzevii [1] was above 64 µg/mL; in the data set on Candida albicans [2], above 64 µg/mL; in the data set with Candida tropicalis [3], above 64 µg/mL; in the data set on Candida albicans [4] it was above 64 µg/mL; with Candida tropicalis [5] it was 4 µg/mL; in the data set with Pichia kudriavzevii [6] it was above 64 µg/mL. Besides, the figures for the “fractional inhibitory concentration index (FICI)” value in the data set with Candida albicans [4], in the data set with Candida tropicalis [5] and in the data set on Pichia kudriavzevii [6] were above 1.06, 0.125 and above 1.06, respectively. The viability at 24 h, 32 ug/ml in data set [15] turned out to be 57%. Besides, the viability at 24 h, 16 ug/ml in data set [16] was found to be 68%.

As to `O=C(/C=C/c1ccc(F)cc1)/C=C/c1ccc(F)cc1`, the MIC80 is above 64 µg/mL in the data set on Pichia kudriavzevii [1]; above 64 µg/mL with Candida albicans [2]; above 64 µg/mL against Candida tropicalis [3]; above 64 µg/mL with Candida albicans [4]; 8 µg/mL with Candida tropicalis [5]; above 64 µg/mL with Pichia kudriavzevii [6]. The “fractional inhibitory concentration index (FICI)” value with Candida albicans [4] is above 1.06; with Candida tropicalis [5], 0.188; in the data set on Pichia kudriavzevii [6] it was above 1.06. Moreover, the viability at 24 h, 32 ug/ml in data set [15] was 43%. For the same molecule, the viability at 24 h, 16 ug/ml in data set [16] stood at 64%.

Consider `O=C(/C=C/c1ccc(O)cc1)/C=C/c1ccc(O)cc1`, for which the MIC80 in the data set with Pichia kudriavzevii [1] is above 64 µg/mL; against Candida albicans [2], above 64 µg/mL; in the data set on Candida tropicalis [3] it was above 64 µg/mL; with Candida albicans [4] it was above 64 µg/mL; in the data set with Candida tropicalis [5] it was 8 µg/mL; in the data set on Pichia kudriavzevii [6], above 64 µg/mL. The results for the “fractional inhibitory concentration index (FICI)” value with Candida albicans [4], in the data set on Candida tropicalis [5] and with Pichia kudriavzevii [6] were above 1.06, 0.188 and above 1.06, respectively. For the same molecule, the viability at 24 h, 32 ug/ml in [15] is 75%. In [16], the viability at 24 h, 16 ug/ml is 87%.

Take `O=C(/C=C/c1cccs1)/C=C/c1cccs1`: the MIC80 with Pichia kudriavzevii [1] is above 64 µg/mL; in the data set on Candida albicans [2] it was above 64 µg/mL; in the data set with Candida tropicalis [3], above 64 µg/mL; with Candida albicans [4], 8 µg/mL; with Candida tropicalis [5] it was above 64 µg/mL; in the data set on Pichia kudriavzevii [6] it was above 64 µg/mL. Further, the “fractional inhibitory concentration index (FICI)” value was 0.188 in the data set on Candida albicans [4], above 1.06 with Candida tropicalis [5] and above 1.06 in the data set on Pichia kudriavzevii [6]. The viability at 24 h, 32 ug/ml in [15] is 49%. Besides, the viability at 24 h, 16 ug/ml in [16] is 84%.

As to `O=C(/C=C/c1ccc2c(c1)OCO2)/C=C/c1ccc2c(c1)OCO2`, the MIC80 against Pichia kudriavzevii [1] was above 64 µg/mL; with Candida albicans [2], above 64 µg/mL; against Candida tropicalis [3], above 64 µg/mL; with Candida albicans [4], 32 µg/mL; with Candida tropicalis [5] it was 16 µg/mL; in the data set on Pichia kudriavzevii [6], 2 µg/mL. In addition, the “fractional inhibitory concentration index (FICI)” value in the data set on Candida albicans [4] is given as 0.563; with Candida tropicalis [5], 0.313; in the data set with Pichia kudriavzevii [6], 0.094. In addition, the viability at 24 h, 32 ug/ml in [15] worked out at 71%. In addition, in data set [16], the viability at 24 h, 16 ug/ml came out at 88%.

With `O=C1/C(=C/c2ccco2)CC/C1=C\c1ccco1`, the MIC80 against Pichia kudriavzevii [1] was above 64 µg/mL; against Candida albicans [2], above 64 µg/mL; against Candida tropicalis [3] it was above 64 µg/mL; in the data set on Candida albicans [4], above 64 µg/mL; with Candida tropicalis [5] it was 8 µg/mL; in the data set with Pichia kudriavzevii [6], above 64 µg/mL. Further, the “fractional inhibitory concentration index (FICI)” value with Candida albicans [4] is reported as above 1.06; in the data set with Candida tropicalis [5], 0.188; in the data set with Pichia kudriavzevii [6] it was above 1.06. Moreover, the viability at 24 h, 32 ug/ml in data set [15] came out at 69%. Besides, the viability at 24 h, 16 ug/ml in data set [16] was determined as 86%.
